From ChEMBL document CHEMBL1127053, “3,4-Dimethyl-4-(3-hydroxyphenyl)piperidines: opioid antagonists with potent anorectant activity” (J Med Chem, 1993)

Key:
[1] = molecular target: T1, Adrenergic receptor alpha-1 (Rattus norvegicus, UniProt P15823+P23944+P43140); experiment: Tested for affinity against alpha-adrenergic using [3H]WB-4101 in rat brain; assay type: tissue-based
T1 sequence (P15823 whole entry): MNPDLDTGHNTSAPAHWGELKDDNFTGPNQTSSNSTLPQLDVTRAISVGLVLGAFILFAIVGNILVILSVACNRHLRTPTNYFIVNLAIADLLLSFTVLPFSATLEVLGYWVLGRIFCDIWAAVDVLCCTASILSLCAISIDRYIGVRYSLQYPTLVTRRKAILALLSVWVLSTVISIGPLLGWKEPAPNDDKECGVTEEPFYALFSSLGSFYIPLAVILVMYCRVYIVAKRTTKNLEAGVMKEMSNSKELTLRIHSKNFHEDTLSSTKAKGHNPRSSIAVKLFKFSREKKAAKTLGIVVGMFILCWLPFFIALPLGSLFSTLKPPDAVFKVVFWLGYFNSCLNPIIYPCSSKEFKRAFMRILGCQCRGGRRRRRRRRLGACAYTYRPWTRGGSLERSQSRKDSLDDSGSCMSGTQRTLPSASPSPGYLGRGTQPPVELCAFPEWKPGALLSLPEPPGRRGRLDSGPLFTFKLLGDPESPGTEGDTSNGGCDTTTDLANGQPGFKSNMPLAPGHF
T1 sequence (P23944 whole entry): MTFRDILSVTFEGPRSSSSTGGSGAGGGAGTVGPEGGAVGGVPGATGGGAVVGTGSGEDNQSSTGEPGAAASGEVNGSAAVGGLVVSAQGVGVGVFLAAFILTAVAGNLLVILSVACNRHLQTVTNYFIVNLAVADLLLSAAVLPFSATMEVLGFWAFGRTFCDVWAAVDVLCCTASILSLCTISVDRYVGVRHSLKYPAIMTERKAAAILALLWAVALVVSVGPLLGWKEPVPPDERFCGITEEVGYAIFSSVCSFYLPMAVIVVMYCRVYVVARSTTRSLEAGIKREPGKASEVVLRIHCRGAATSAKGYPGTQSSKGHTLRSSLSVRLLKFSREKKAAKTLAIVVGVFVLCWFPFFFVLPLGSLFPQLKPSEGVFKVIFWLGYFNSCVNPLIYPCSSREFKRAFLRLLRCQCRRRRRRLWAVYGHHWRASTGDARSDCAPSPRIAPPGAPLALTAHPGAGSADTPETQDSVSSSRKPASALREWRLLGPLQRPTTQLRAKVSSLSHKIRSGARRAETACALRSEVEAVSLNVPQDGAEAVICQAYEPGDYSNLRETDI
T1 sequence (P43140 whole entry): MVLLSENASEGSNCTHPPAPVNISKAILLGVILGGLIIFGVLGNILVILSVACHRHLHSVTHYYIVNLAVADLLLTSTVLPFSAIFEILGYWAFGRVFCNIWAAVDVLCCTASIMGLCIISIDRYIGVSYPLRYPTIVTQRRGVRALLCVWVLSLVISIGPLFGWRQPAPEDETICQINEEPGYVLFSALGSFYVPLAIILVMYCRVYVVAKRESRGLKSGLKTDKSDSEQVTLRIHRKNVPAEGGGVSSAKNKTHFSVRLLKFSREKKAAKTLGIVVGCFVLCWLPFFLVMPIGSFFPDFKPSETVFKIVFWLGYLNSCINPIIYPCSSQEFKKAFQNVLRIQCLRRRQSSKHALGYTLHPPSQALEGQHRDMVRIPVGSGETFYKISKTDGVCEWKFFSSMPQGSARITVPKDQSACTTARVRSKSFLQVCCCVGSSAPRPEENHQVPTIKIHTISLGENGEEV
Procedure, shortened: (§1)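 Radioligand binding in cortical membranes from male Sprague-Dawley rats (110-150 g). Ligands: [3H]serotonin for 5-HT1, [3H]QNB for muscarinic, [3H]WB4101 for α1, [3H]clonidine for α2, [3H]dihydroalprenolol for β-adrenergic.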

[2] = molecular target: Mu-type opioid receptor (Mus musculus) (UniProt P42866); experiment: Antagonistic activity towards morphine induced mu-opioid receptor by mouse writhing assay at 1.25 mg/kg subcutaneously; assay type: functional, organism-based; set-up: dose 1.25 mg/kg
Procedure, shortened: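 Mouse acetic acid writhing: 0.6% acetic acid ip, writhes counted for 10 min starting 5 min after injection. Agonist (morphine 1.25 mg/kg or U50,488 2.5 mg/kg) and antagonist given sc 20 min before acid. 5 mice/point, ≥5 doses varied 2-fold, each mouse used once. AD50 = antagonist dose reducing agonist-induced writhing inhibition to 50%.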

[3] = Tested for affinity against serotonin 5-HT1 receptor using [3H]5-HT in rat brain; assay type: tissue-based; procedure, shortened: as §1
[4] = molecular target: Serotonin receptor 2a and 2c (5HT2A and 5HT2C) (Rattus norvegicus, UniProt P08909+P14842); experiment: Tested for affinity against serotonin 5-HT2 receptor using […] (frontal cortex) in rat brain; assay type: tissue-based

Sequence of Mu-type opioid receptor (Mus musculus) (P42866 whole entry): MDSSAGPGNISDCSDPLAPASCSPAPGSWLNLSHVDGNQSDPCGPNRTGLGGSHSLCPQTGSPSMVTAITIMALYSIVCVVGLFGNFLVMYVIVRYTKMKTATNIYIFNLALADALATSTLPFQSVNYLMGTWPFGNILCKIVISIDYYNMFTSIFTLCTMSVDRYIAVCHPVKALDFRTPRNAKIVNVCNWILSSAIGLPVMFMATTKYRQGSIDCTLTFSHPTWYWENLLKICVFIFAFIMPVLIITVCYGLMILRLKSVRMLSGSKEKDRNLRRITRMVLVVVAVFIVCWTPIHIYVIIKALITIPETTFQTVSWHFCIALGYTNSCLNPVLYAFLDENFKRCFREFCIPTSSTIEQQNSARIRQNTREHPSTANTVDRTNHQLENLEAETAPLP

`C[C@H]1CN(CC[C@H](O)C2CCCCC2)CC[C@@]1(C)c1cccc(O)c1` gave an IC50 [1] greater than 5 µM, an AD50 [2] of 0.015 mg/kg and an IC50 [3] greater than 1 µM. The IC50 [4] was greater than 1 µM.
